The source of these data is PMC4254850 (Clinical cancer research : an official journal of the …, 2014).

Entries after “also recorded” stand apart in the source; their conditions may differ. A value given as a limit tells only on which side of the number the result lay.

The subject of test [1] is human tumor xenograft models with PIK3CA mutations. As to conditions: in vivo; cited from earlier work.
The test system of the next test is class III PI3K. As to conditions: cited from earlier work.
In test [2] the test system is AKT phosphorylation (pAKT) in platelet-rich plasma (PRP). Kind of test: AKT phosphorylation in platelet-rich plasma. It is filed as in vivo, human. In a few lines: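 Oral single-dose run-in (Cycle 0, Day 1): citrated blood taken pre-dose and at 1, 2, 6, 24, 48 and 72 h, plus pre-dose on Cycle 1, Day 15. Spun 200 × g, 4°C, 15 min; PRP stabilised with phosphatase inhibitor, lysed with PMSF-containing buffer, snap-frozen. Phospho- and total AKT by quantitative electrochemiluminescent assay with recombinant active AKT standard curve per plate and spiked QC samples. p-AKT/total AKT expressed as % change from pre-treatment.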

A further test relates to advanced solid tumors. As to the kind of experiment: Tumor response. It is filed as in vivo, human. The procedure, abridged: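 Response assessed by RECIST v1.1 using imaging at baseline and every two cycles in patients dosed orally, QD or BID, in 28-day cycles. Response data summarised with descriptive statistics.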

As for `CS(=O)(=O)N1CCc2c(-c3cnc(N)nc3)nc(N3CCOCC3)nc21` [CH5132799], the Antitumor activity entry in test [1] was “significant antitumor activity”. Further, the “Inhibitory activity against class III PI3K” value in the test on class III PI3K is listed as “no inhibitory activity”. The “Maximal inhibition of p-AKT in PRP compared to baseline” value in test [2] (achieved at dose levels of 32 mg) was “approximately 50%”. Moreover, the “Duration of target engagement (reduction in phosphorylation of AKT in PRP)” value in test [2] (after single dose) is recorded as “less than 24 hours”. In addition, the “Dose levels at which p-AKT was consistently reduced in PRP” value in test [2] (p-AKT Ser473) fell in the range of 8 to 96 mg. In test [2] (single dose, 2 hrs post-dose), the “Dose with significant inhibition of PI3K signalling (reduction of AKT phosphorylation) in PRP” value was no less than 32 mg. Moreover, in the test on advanced solid tumors (48 mg BID), the “Response by GCIG CA125 criteria, patient with PIK3CA H1047R-mutated clear cell ovarian cancer” value was “partial response; also recorded: GCIG CA125 response” and the “Time on study of patient with GCIG CA125 response” value is reported as 6 cycles. For the same molecule, in the test on advanced solid tumors (72 mg BID), the “Clinical response, heavily pre-treated patient with triple negative breast cancer (no PIK3CA or AKT mutations)” value is “marked symptomatic and objective improvement in their cutaneous skin lesions”. In addition, in the test with advanced solid tumors (all patients), the “RECIST partial or complete responses” value was “no RECIST partial or complete responses” and the “Study participants with best response of stable disease by RECIST” value amounted to 21%.
